Screening data as filed in PubChem BioAssay.
RAD52 anneal inh: inhibitors of human RAD52 DNA annealing. recombinant RAD52 DNA annealing, FRET fluorescence. inhibition, % at 18.7 µM. 0.46% of 360,000 active. AID 651710;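 active means every replicate showing at least 50% inhibition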
Target sequence (P43351 whole entry, looked up): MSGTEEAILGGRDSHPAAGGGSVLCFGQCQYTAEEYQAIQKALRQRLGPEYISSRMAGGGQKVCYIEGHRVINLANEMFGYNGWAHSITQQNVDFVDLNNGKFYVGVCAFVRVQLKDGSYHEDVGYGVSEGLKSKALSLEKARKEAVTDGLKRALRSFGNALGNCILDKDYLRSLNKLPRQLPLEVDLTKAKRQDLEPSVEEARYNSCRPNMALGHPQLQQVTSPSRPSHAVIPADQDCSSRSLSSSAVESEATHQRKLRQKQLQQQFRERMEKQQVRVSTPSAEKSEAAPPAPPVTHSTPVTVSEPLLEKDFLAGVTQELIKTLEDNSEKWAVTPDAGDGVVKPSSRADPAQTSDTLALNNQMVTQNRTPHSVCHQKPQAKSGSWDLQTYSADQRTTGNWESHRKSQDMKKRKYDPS
Glyco luc inh: blocks N-linked glycosylation in D54 reporter cells; 0.23% of 360,000 active; D54 ERlucT glycosylation luciferase reporter, 24 h; percent of 100 nM tunicamycin response; reporter increase, % at 12.5 µM;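 active means mean luciferase reporter signal, scaled so untreated is 0 and the glycosylation-blocking control 100, at or above a set limit in every replicate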;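 further: luciferase carries N-glycosylation sites so blocking glycosylation raises the light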
FN deposition inh: fibronectin deposition inhibition. AH1F fibroblasts, Alexa488-fibronectin deposition fluorescence, overnight. inhibition, % at 12.6 µM. 0.086% of 350,000 active;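 active means mean inhibition across replicates of 30% or more, regardless of how many single replicates reach that level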
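material = AH1F fibroblast monolayer depositing Alexa488-labelled fibronectin into matrix | amount = 10000 AH1F cells/well | buffer or medium = DMEM plus 2% serum, read in PBS | incubation = 1 h cell adhesion before compound, then overnight fibronectin incubation | detection = fluorescence at 485 nm excitation, 525 nm emission | evaluation = percent inhibition as loss of matrix-bound fibronectin fluorescence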
CaV13 ICDI inh: Disruptors of the CACNA1D IQ motif to Ca2+-dependent inactivation inhibitor domain association, primary screening, Förster resonance energy transfer in intact living …; HEK cells, CFP/YFP FRET ICDI-IQ, plate reader, 10 min; percent FRET-ratio fall versus neutral wells; inhibition, % at 12.3 µM; 0.098% of 340,000 active; AID 743397;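 active means mean replicate inhibition of at least 30% and at least 1% of replicates passing that level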
RAD54 branch: RAD54 (human) branch migration inhibition; Q92698; RAD54 Holliday junction branch migration, FAM/BHQ fluorescence; inhibition, % at 10.4 µM; 0.14% of 360,000 active; AID 602329;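 active means mean normalized replicate activity at least 40 and at least half of replicates scoring 40 or more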;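 further: inhibitors cause a drop in the FAM fluorescence signal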
RAD52 DNA ctr: binds DNA, flagging false RAD52 inhibitor hits; shares compounds with RAD52 anneal inh; Salmon sperm DNA/acridine orange FP displacement, DNA binding; AC50, µM; 8% of 1,000 active; AID 652128;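 active means fitted half-maximal concentration for signal loss at or below twice the highest dose tested, in every separate run, actives reach about 64 µM in these data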
Numbers stand for hits; - = inactive; ? = inconclusive; . = not tested or not shown; ! = not active in a repeat. Rows were chosen to be rich in hits. Some 0.7% of all compounds tested hit in one or more screens of this group.

SMILES	RAD52 anneal inh	Glyco luc inh	FN deposition inh	CaV13 ICDI inh	RAD54 branch	RAD52 DNA ctr
CCN1CCN(Cc2ccc(NC(=O)c3cc(NC(=O)c4ccno4)cc(OC)c3)cc2C(F)(F)F)CC1	56.5!	-	-	-	-	-
COc1cccc(-c2ccc([C@@H]3[C@H]4CNCC(=O)N4[C@H]3CO)cc2)c1	-	.	-	.	.	.
COc1ccc(S(=O)(=O)Nc2ccc3c(c2)CC(=O)N([C@H](C)CO)C[C@@H](C)[C@H](CN(C)S(=O)(=O)c2ccccc2)O3)cc1	.	.	.	.	-	.
CNC(=O)C[C@@H]1CC[C@@H]2[C@@H](COc3ccc(NC(=O)Nc4ccc(F)c(F)c4)cc3C(=O)N2C)O1	-	.	.	.	-	.
Cc1cc(C)nc(/N=C(\N)Nc2ccc(OCc3ccccc3)cc2)n1	55.1	48.2	-	-	.	-
CSc1nc(NCCCN(C)C)c2c3c(sc2n1)CN(C)CC3	77.1	.	-	-	.	-
C[C@H](CO)N1C[C@H](C)[C@@H](CN(C)C)Oc2ccc(NS(=O)(=O)c3ccc(F)cc3)cc2C1=O	-	.	-	.	-	.
Clc1ccc2c(NCCNC3CCCCC3)ccnc2c1	-	-	-	-	-	.
COc1ccc(C)cc1Nc1n[n+](-c2ccccc2)c(-c2cc(OC)c(OC)cc2Br)s1	-	-	-	-	-	.
CCN(CC)CCNC(=O)c1cc(-c2ccco2)nc2ccccc12	77.8	-	.	-	.	-
Cc1ccc(-c2csc(NC(=O)C[n+]3cc(-c4ccccc4)n4c3CCC4)n2)cc1	50.4	-	-	-	-	-
Nc1ccc2nc(CCCO)[nH]c2c1	93.2	-	-	-	-	-
C[C@H]1CCCCO[C@@H](CN(C)C(=O)Nc2ccc3c(c2)OCO3)[C@@H](C)CN([C@@H](C)CO)C(=O)c2cc(NS(=O)(=O)c3ccccc3)ccc2O1	-	.	-	.	-	.
CO[C@H]1CN(C)C(=O)c2ccc(NC(C)=O)cc2OC[C@@H](C)N(C(=O)C2CCOCC2)C[C@@H]1C	-	.	-	.	-	.
COc1cc(NC(=O)c2ccc(N3CC4CC(C3)c3cccc(=O)n3C4)c(NC(=O)c3ccncc3)c2)cc(OC)c1OC (stereo not drawn)	84.8	-	-	-	-	-
C[C@@H]1ON(C)[C@H]2C[C@H]3c4cc(-c5cc6ccccc6o5)ccc4CCN3C[C@@H]12	68.3	.	-	-	.	-
Cc1cccc2sc(N(CCCN(C)C)C(=O)COc3ccc(Cl)cc3)nc12	50.3	-	-	-	.	-
CCCNC(=O)C[C@H]1C[C@@H]2c3cc(NC(=O)Nc4ccccc4F)ccc3O[C@@H]2[C@H](CO)O1	-	.	-	.	-	.
CC[N+](CC)(CC)CCCCOc1ccc2c(c1)C(=O)c1cc(OCCCC[N+](CC)(CC)CC)ccc1-2	102.2	-	-	-	98.9	21.2µM
COc1ccc(CN(C)C[C@H]2OCCCC[C@@H](C)Oc3ccc(NC(=O)Nc4ccccc4)cc3C(=O)N([C@@H](C)CO)C[C@@H]2C)cc1	.	.	-	.	-	.
COc1ccc(CN(C)C[C@@H]2OCCCC[C@@H](C)Oc3ccc(NS(=O)(=O)c4ccc(Cl)cc4)cc3C(=O)N([C@H](C)CO)C[C@H]2C)cc1	-	.	-	.	-	.
COc1ccc(C2c3ccc4ccccc4c3Oc3ncn(CCN(C)C)c(=N)c32)cc1 (stereo not drawn)	57.2	-	-	-	-	-
CCN(CC)CCCN(C(=O)c1ccc(OC)cc1)c1nc(-c2ccc(OC)cc2)cs1	56.9	-	-	-	-	-
CC(=O)OCn1ncc(N2CCOCC2)c(Br)c1=O	94.3	-	-	-	-	-
CCCCCCCCCCCCCCCC[N+](C)(C)CC	81.2	-	-	-	51.0	?
SMILES	RAD52 anneal inh	Glyco luc inh	FN deposition inh	CaV13 ICDI inh	RAD54 branch	RAD52 DNA ctr
CN(C)CCNC(=O)c1cccc2nc3cccc(F)c3nc12	97.4	-	-	-	.	17.9µM
Cc1ccccc1OCC(O)CNC1CCC(NCC(O)COc2ccccc2C)CC1 (stereo not drawn)	-	-	-	-	-	-
COc1ccc(C)cc1Nc1n[n+](-c2ccccc2)c(-c2c(OC)ccc3ccccc23)s1	102.4	-	-	-	-	-
CCN(CC)CCOC(=O)c1ccc(N=CC2=C(O)CC(C)(C)CC2=O)cc1	70.9	-	-	-	.	-
C[C@H]1CCCCO[C@@H](CN(C)Cc2ccncc2)[C@@H](C)CN([C@@H](C)CO)C(=O)c2cc(NC(=O)c3ccncc3)ccc2O1	-	.	-	.	-	.
C[C@H](CO)N1C[C@H](C)[C@H](CN(C)Cc2ccc3c(c2)OCO3)Oc2ccc(NC(=O)Cn3cnnn3)cc2C1=O	-	.	.	.	-	.
O=C1CCCCC1	91.0	-	.	.	-	-
CC1(C)CC(N=c2cc(-c3ccccc3)oc3ccc(Cl)cc23)CC(C)(C)N1	100.6	?	-	-	.	16.9µM
COc1ccc2c3c(n(C)c2c1)[C@H](CO)N(CC1CC1)CC31CCN(C(=O)c2ccc(F)cc2)CC1	-	.	.	.	.	.
NC(N)=Nc1cc2ccccc2c2ccccc12	55.9	.	-	-	.	-
CN(C)CCn1c(=O)n(Cc2ccccc2)c(=O)c2c3c(sc21)CCCCC3	-	-	-	-	-	.
CCOc1cc(N2CCC(O)CC2)ccc1Nc1ncc2c(n1)N(C)c1ccccc1C(=O)N2C	-	.	-	-	.	.
CN(C)CCNC(=O)c1cccc2ccc(-c3ccc(-c4ccccc4)cc3)nc12	-	-	.	-	.	.
COc1ccc(-c2cc3c(c(-c4ccc(Oc5ccccc5)cc4)n2)[Si](C(C)C)(C(C)C)OC3)cn1	-	.	.	.	-	.
Cc1c(CCOC(=O)c2ccc(Cl)cc2Cl)sc[n+]1CC(=O)c1ccc(Br)cc1	-	-	.	-	-	-
CCCCCCCCCCCCOC(=O)C[N+](C)(C)C	50.0	.	-	-	.	-
COc1ccccc1C#Cc1ccc([C@@H]2[C@@H](CO)N3CCCCN(C(=O)C4CCCC4)C[C@@H]23)cc1	-	.	.	.	-	.
CCN(Cc1ccccc1)S(=O)(=O)c1ccc(C(=O)N(CCCN(C)C)c2nc3cc(OC)ccc3s2)cc1	58.9	-	-	-	.	-
CN/C(=C/[N+](=O)[O-])NCCSCc1ccc(CN(C)C)o1	54.8	-	-	-	-	-
CCN1CCN(Cc2ccc(NC(=O)c3cc(NC(=O)c4ccc5n[nH]nc5c4)cc(OC)c3)cc2C(F)(F)F)CC1	-	-	-	-	-	.
CCN(CC)CCN(C(=O)c1ccc(C(=O)c2ccccc2)cc1)c1nc2cc3c(cc2s1)OCO3	-	-	-	-	-	.
O=C(C1CCCC1)N1CC(=O)N2[C@H](C1)[C@H](c1ccc(-c3cccnc3)cc1)[C@@H]2CO	-	.	-	.	.	.
COc1ccc(C(=O)Nc2ccc3c(c2)OC[C@H](C)NC[C@H](C)[C@H](OC)CN(C)C3=O)cc1	-	.	-	.	-	.
CCOC(=O)c1cnc2c(ccc3ccccc32)c1NCCN(C)C	79.3	-	-	-	80.5	-
COc1cc2nc(N(CCCN(C)C)C(=O)c3ccc(S(=O)(=O)N(C)C4CCCCC4)cc3)sc2cc1OC	-	-	-	-	-	.
CCn1c(C)nc2cc(N)ccc21	93.2	-	-	-	.	-
